Assay results published in ChEMBL document CHEMBL1135732, “Synthesis and antitumor activity of several new analogues of penclomedine and its metabolites” (2002).

Tests used:
Mus musculus [1] = test: In vivo optimal (ip) dosage (<LD10) against subcutaneously implanted human mammary tumor xenograft MX-1 on a five-successive day schedule in Athymic NCr-nu/nu mice; assay type: functional
Procedure, shortened: (§1)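 Human MX-1 breast tumor fragments (30–40 mg) from in vivo passage implanted subcutaneously in the axillary region. Dosing ip as a suspension in aqueous hydroxypropyl cellulose, once daily for 5 days, beginning when tumors reached about 300 mg. Groups of five mice. Tumors caliper-measured in two dimensions twice weekly and converted to mass. Study ended when control tumors reached 1 g.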

Mus musculus [2] = species: Mus musculus; test: Tumor growth delay in comparison vehicle-treated control, difference in the median time poststaging for tumors of the treated (T) group to double twice in mass compared to the median of the control (C) group ce; assay type: functional
Procedure, shortened: (§2)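 MX-1 human breast tumor (NCI repository), fragments of 30–40 mg from in vivo passage implanted subcutaneously in the axillary region. Groups of five mice dosed ip for 5 days once tumors reached about 300 mg, with compound as a suspension in aqueous hydroxypropyl cellulose. Tumors were caliper-measured in two dimensions twice weekly and converted to mass. Growth delay T−C was the difference in median time to two doublings versus vehicle controls. Regressions and tumor-free survivors were also recorded. The study ended when controls reached 1 g.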

Mus musculus [3] = species: Mus musculus; test: Number of tumor-free survivors in a group of five mice; assay type: functional; procedure, shortened: as §1
Mus musculus [4] = test: In vivo optimal (ip) dosage (<LD10) against subcutaneously implanted human mammary tumor xenograft MX-1 on a five-successive day schedule in Athymic NCr-nu/nu mice; Toxic; assay type: functional, organism-based; procedure, shortened: as §2

Row | Compound | Optimal dosage (Mus musculus [1]) [mg kg-1 dose-1 day-1] | T-C (Mus musculus [2]) [days] | Tumor-free (Mus musculus [3]) [survivors/total] | Optimal dosage (Mus musculus [4])
1 | CCOc1c(Cl)c(OC)nc(C(Cl)(Cl)Cl)c1Cl | 90 | >42.7 | 5 | –
2 | CCOc1nc(C(Cl)(Cl)Cl)c(Cl)c(OC)c1Cl | 200 | >38.6 | 2 | –
3 | Clc1c(Oc2ccccc2)nc(C(Cl)(Cl)Cl)c(Cl)c1Oc1ccccc1 | 135 | 0.2 | 0 | –
4 | COc1nc(C(Cl)(Cl)Cl)c(Cl)c(Cl)c1Cl | 135 | -1.4 | 0 | –
5 | COc1c(Cl)c(O)nc(C(Cl)(Cl)Cl)c1Cl | 135 | 0.8 | 0 | –
6 | CCOc1nc(C(Cl)(Cl)Cl)c(Cl)c(OC(=O)COC)c1Cl | 135 | 17.8 | 0 | –
7 | Oc1c(Cl)c(Cl)nc(C(Cl)(Cl)Cl)c1Cl | 50 | 2 | 0 | –
8 | CCOc1nc(C(Cl)(Cl)Cl)c(Cl)c(O)c1Cl | 60 | 5.2 | 0 | –
9 | CCCCOc1c(Cl)c(OC)nc(C(Cl)(Cl)Cl)c1Cl | 90 | 20.5 | 1 | –
10 | COc1c(Cl)c(Oc2ccccc2)nc(C(Cl)(Cl)Cl)c1Cl | 135 | 2.3 | 0 | –
11 | CCOc1nc(C(Cl)(Cl)Cl)c(Cl)c(OCC)c1Cl | 135 | >41 | 4 | –
12 | COc1nc(C(Cl)(Cl)Cl)c(Cl)c(OC(C)C)c1Cl | 60 | >35.2 | 2 | –
13 | COc1nc(C(Cl)(Cl)Cl)c(Cl)c(O)c1Cl | 90 | >37.2 | 3 | –
14 | CCCCOc1nc(C(Cl)(Cl)Cl)c(Cl)c(O)c1Cl | 135 | -0.9 | 0 | –
15 | CCOc1nc(C(Cl)(Cl)Cl)c(Cl)c(OC(C)=O)c1Cl | 90 | 1.4 | 0 | –
16 | COc1c(Cl)c(Cl)nc(C(Cl)(Cl)Cl)c1Cl | 50 | 4.3 | 0 | –
17 | COc1c(Cl)c(OCC(F)(F)F)nc(C(Cl)(Cl)Cl)c1Cl | 90 | 1.2 | 0 | –
18 | COc1nc(C(Cl)(Cl)Cl)c(Cl)c(OC)c1Cl [PENCLOMEDINE] | 90 | >49 | 5 | –
19 | CCCCOc1nc(C(Cl)(Cl)Cl)c(Cl)c(OCCCC)c1Cl | 135 | -0.6 | 0 | –
20 | COc1c(Cl)c(C(Cl)(Cl)Cl)nc(C(Cl)(Cl)Cl)c1Cl | 135 | -0.8 | 0 | –
21 | FC(F)(F)COc1nc(C(Cl)(Cl)Cl)c(Cl)c(OCC(F)(F)F)c1Cl | 135 | 0.4 | 0 | –
22 | Oc1c(Cl)c(OCC(F)(F)F)nc(C(Cl)(Cl)Cl)c1Cl | 90 | -0.2 | 0 | –
23 | CC(=O)Oc1c(Cl)c(Cl)nc(C(Cl)(Cl)Cl)c1Cl | – | – | – | Toxic
24 | CC(=O)Oc1nc(C(Cl)(Cl)Cl)c(Cl)c(OC(C)=O)c1Cl | 40 | -0.5 | 0 | –
25 | CCCCOc1nc(C(Cl)(Cl)Cl)c(Cl)c(OC)c1Cl | 135 | -0.8 | 0 | –
26 | COc1nc(C(Cl)(Cl)Cl)c(Cl)c(OC(C)=O)c1Cl | 90 | >41 | 5 | –
27 | Oc1nc(C(Cl)(Cl)Cl)c(Cl)c(O)c1Cl | 40 | -0.5 | 0 | –
28 | CCCOc1c(Cl)c(OC)nc(C(Cl)(Cl)Cl)c1Cl | 60 | 5.4 | 0 | –
29 | CC(C)Oc1nc(C(Cl)(Cl)Cl)c(Cl)c(OC(C)C)c1Cl | 135 | -0.7 | 0 | –
